# From the RNAGym collection of RNA variant scans (doi:10.1126/science.aae0568)
# Fewer inactive variants are shown than the library holds.
# B1: tRNA (parent)
# chain: GUUCCGUUGGCGUAAUGGUAACGCGUCUCCCUCCUAAGGAGAAGACUGCGGGUUCGAGUCCCGUACGGAACG
# Variants of: B1
# Experiment: yeast fitness relative to wild type (ratio to wild type); higher = fitter; tRNA-Arg(CCU), competitive growth, 37 C, YPD
# Summary of the method: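 Changes in genotype frequencies gave Darwinian fitness relative to wild type. Frequencies were read by 100-nucleotide paired-end sequencing of gene amplicons before and after pooled Saccharomyces cerevisiae strains, carrying tRNA-Arg(CCU) gene variants at the native locus, were competed in YPD at 37°C for 24 hours in six replicates. A genotype was kept only with ≥ 100 starting reads, and estimates < 0.5 were set to 0.5.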
row,Variant,yeast fitness
1,GUUCCGUUGGCGUAAUGGUAACGCGUUUCCCUCCUAAGGAGAAGACUGCGGGUUCGAGUCCCGUCCGGAACG,1.02
2,GUUCCGUUGGCGUAAUAGUAACGCGUCUCCCACCUAAGGAGAAGACUGCGGGUUCGAGUCCCGUACGGAACG,0.691
3,GUUCGGUUGGCGUUAUGGUAACGCGUCUCCCUCCUAAGGAGAAGACUGAGGGUUCGGGUCCCGUACGGAACG,0.639
4,GCUCCGUUGGCGUAAUGGUAACGCGUCUCCGUCCUAAGGAGAAGACUGCGGGUUCAAGUCCCGUACGGAACG,0.687
5,GUUCCGUUGGCGUAAUGGUAAUGGGUCUCGCUCCUAAGGAGAAGACUGCGGGUUCGAGUCCCGUACGGAACG,≤ 0.5
6,GUUCCGUUGGCGUAAUGGUAACGCGUCUCCCUCCUAAGGAGAAGCCUGCGGGUUCGAGUCCCGUCCGGAACG,0.683
7,GUUCCGUUGGCGUAAUGGUCACGCGUCUCCCUCCUAAAGAGAAGACUGCGGGAUCGAGUCCCGUACGGAACG,≤ 0.5
8,GUUCCGUUGGGGUAAUGGUAACGCGCCUCCCUCCUAAGGAGAAGACUGCGGGUUCGAGUCCCGUACCGCACG,≤ 0.5
9,GUUCCGUUGGCGUAAUGGUACGGCGUCUCCCUCCUAAGGAGAAGACUGCGGGUUCGAGUCCCGUACGGCACG,≤ 0.5
10,GUUACGUUGGCGUAAUGGUAACGCGUCUGCCUCCUACGGAGAAGACUGCGGGUACGAGUCCCGUACGGAACG,≤ 0.5
11,GUUCCGUUGGCGUAAUGGUAACGCGUCUCCCUCCUAAGGAGAAGACUGCGGGUUCGAGGGCCGUACGGAACG,0.638
12,GUUCCGUUGGCGUAAUGGAAACGCGUCUCCCUCCUAAGGAGAAGACUGUGGGUUCGAGUCCCGUACGGAACG,1.03
13,GUUCCGUUGGCAUAAUGGUAACGCGUCUCCCUCCUAAGGAGAAGACUGCGGGUUCGUGUCCCGUACGGAACG,0.668
14,GUUUCGUUGGCGUAAUGGUAACGAGUCUCCCUCCUAAGGAGAAGACUGCGGGUUCGAGUCCCGUACGGUACG,0.601
15,GUUACGUUGGCGUAUUGCUAACGCGUCUCCCUCCUAAGGAGAAGACUGCGGGUUUCAGUCCCGUACAGAACG,≤ 0.5
16,GUUCCGUUAGAGUAAUGGUAACGCGUCUCCCUCCUAAGGAGAACACUGCGGGUUCGAGUCCCGUACGGAACG,≤ 0.5
17,GUUCCGUUGGUGUAAUGCUAGCGCGUCUCCCUCCUAAGGAGAAGACUGCGGGUUCGAGUCCCGUACGGAACG,0.571
18,GUUCCGUUGGCGUAAUGGUAAGGAGUUUCCCUCCUAAGGAGAAGACUGCGGGUUCGAGACCCGUACGGAACG,≤ 0.5
19,GUUCCGUUGGCGUAGUGGUAACGCGUCUGCCUCCUACGGAGUAGACUGCGGGUUCGGGUCCCGUACAGAACG,≤ 0.5

row,Variant,yeast fitness
1,GUUCGGUUGGCGUAAUGGUAACGCAUCUCCCUCCUAAGGAGAAGACUGCGGGUUCGAGUCCCGUACGUAACG,0.633
2,GUUCCGUUGGUGUAAUGAUAACGCGUCUCCCUCCUUAGGAGAAGACUGCGGGUUCGAGUCCCGUACGGAACG,≤ 0.5
3,GUUCCGGUGGCGUAAUGGUAACGCGUCCCCCUCCUAAGGACAAGACUGCGGGUUCGACUCCCGUACGGAACG,≤ 0.5
4,GUUCCGUUGGCGUAAUGGUAAGGCGUCACCCUCCUAAGGUGAAGACUGCGGGUUCGUGUCCCGUACGGAACG,0.657
5,GUUGCGUUGGCGUAAUGGUAACGCGUCUCCCUCCUAAGGAGGAGUCUGCGGGUUCGAGUCCCGUAUGGAACG,0.659
6,GUUCCGUUGGCCUAAUGGUAACGGGUCUCCCUCCCAAGGAGAAGACUGCGGGUUCGAGUCCCGUACGGAACG,≤ 0.5
7,GUUCCGUUGGCGUAAUGGUAACGCGUCUCCCACCUAGGGAGAAGACUACGGGUUCGAGCCCCGUACGGAACG,0.541
8,GUUCCGUUGGCGUAAUGGUAAGGCGUCUCCCUCAUAAGGAGAAGACUGCGGGUUCGAGUCCCGUACUGAACG,≤ 0.5
9,GUUCCGUUGGCGUAAUGGUCACGCGUCUCCCUCCUAAGGAGACGACUGAGGGUACGAAUACCGUACGGAACG,≤ 0.5
10,GUUCCGAUGGCGUAAUGGUAACGGGUCUGUCUCCUAAGGCGAAGACUGCGGGUUCGAGUCCCGUUCGGAACG,0.59
11,GUUCCGUUGGCGUAAUGGUAACGCGUCUCCCUCUUAAGGAGAAGACUGCGGGUUCGAGUCGCGUACGGAACG,≤ 0.5
12,GUUCCGUUGGCGUAAUGGUAACGCGUUUCCCUGGUAAGGAGAAAACUGCAGAUUCGAGUCCCGUACGGAACG,0.558
13,GUCCCGUUGGCGAAAUGGUAACGCGUCUCCUUCCUAAGGAAAAGACUGCGGGUUCGCGUCCCGUACGGAUCG,≤ 0.5
14,GUUCCGUUGGCGUAAUGGGAACGCGUCUCCCUCCUAAAGAGAAGACUGCAGGUUCGAGUCCCGUACGGAACG,≤ 0.5
15,GUUCCGUUGGCGUAAUGGUGACGGGUCUCCCCCCUAAGGAGAAGACUGCGAGUUCGAGUCCCGUACGGAACG,≤ 0.5
16,GUUCCAUUAGCGUAAUGGUAACGCGUCUCCCUCCUCUGGAGAAGACUGCGAGUUCGAGUCCGGUACGGAACG,≤ 0.5
17,GUUCCGUUGGCGUAAUGGUAGCGCGUCUCCCUCCCAAGGAGAAGACUGCGGGUUCGAGUCCCGUAAGGAACG,≤ 0.5
18,GUUCCGUUGGCGUAAUGGUAACGCGUCUCCCUCCUAAGGUGAAGACUGCGGGUCCGAGUACCGUACGGAACG,≤ 0.5
